# Measured values taken from ChEMBL document CHEMBL5303300, “EUbOPEN Chemogenomics Library - Multiplex” (2023).
# Several values for one entry are separate records, joined by “and”; a condition that tells them apart may be missing. Equal entries are not always repeated.
# What was measured:
# Fibroblast = assay: Multiplex assay against human fibroblast; assay type: toxicity, cell-based; conditions: number of replicates 2
# Outline: (§1)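 With compound added, live cells were imaged on a CQ1 microscope at 37°C and 5% CO2; staining with Hoechst33342, BioTracker Green Microtubule Cytoskeleton Dye, MitoTracker Red and Annexin V Alexa Fluor 680 had been done at seeding. The CellPathfinder machine-learning gating scheme split cells into Hoechst high-intensity objects or normal cells, normal cells into healthy, pyknosed or fragmented nuclei, and pyknosed cells into mitotic or apoptotic. The tubulin, mitochondrial-mass and membrane-permeability phenotypes are per cents of healthy-nucleus cells.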
# HEK-293T = assay: Multiplex assay against HEK293T; assay type: toxicity, cell-based; conditions: human, number of replicates 2; outline: as §1
# [1] = 12 h, 1 µM, compound concentration 1 uM
# [2] = 12 h, 10 µM, compound concentration 10 uM
# [3] = 24 h, 1 µM, compound concentration 1 uM
# [4] = 24 h, 10 µM, compound concentration 10 uM
# [5] = 48 h, 1 µM, compound concentration 1 uM
# [6] = 48 h, 10 µM, compound concentration 10 uM
structure (smiles),measurement,setting,value
CC(=O)N(CCN(C)C)c1ccc(N/C(=C2\C(=O)Nc3cc(Cl)ccc32)c2ccccc2)cn1,Population Apoptotic (%),Fibroblast; [1],45% and 32%
same,Population Fragmented Nuclei (%),Fibroblast; [1],15% and 19%
same,Population Healthy Nuclei (%),Fibroblast; [1],54% and 64%
same,Population Hoechst High Intensity Objects (%),Fibroblast; [1],0%
same,Population Membrane Permeable-Phenotype (%),Fibroblast; [1],13% and 3%
same,Population Mitochondria Different-Phenotype (%),Fibroblast; [1],2% and 4%
same,Population Mitotic Cells (%),Fibroblast; [1],54% and 67%
same,Population Normal (%),Fibroblast; [1],100%
same,Population Pyknosed Nuclei (%),Fibroblast; [1],30% and 16%
same,Population Tubulin-Different-Phenotype (%),Fibroblast; [1],26% and 21%
same,Total Cell Count,Fibroblast; [1],176 and 230
same,Population Apoptotic (%),Fibroblast; [2],60% and 50%
same,Population Fragmented Nuclei (%),Fibroblast; [2],15% and 20%
same,Population Healthy Nuclei (%),Fibroblast; [2],50% and 56%
same,Population Hoechst High Intensity Objects (%),Fibroblast; [2],0%
same,Population Membrane Permeable-Phenotype (%),Fibroblast; [2],6% and 10%
same,Population Mitochondria Different-Phenotype (%),Fibroblast; [2],35% and 27%
same,Population Mitotic Cells (%),Fibroblast; [2],39% and 50%
same,Population Normal (%),Fibroblast; [2],100% and 99%
same,Population Pyknosed Nuclei (%),Fibroblast; [2],33% and 22%
same,Population Tubulin-Different-Phenotype (%),Fibroblast; [2],88% and 81%
same,Total Cell Count,Fibroblast; [2],151 and 211
same,Population Apoptotic (%),Fibroblast; [3],60% and 63%
same,Population Fragmented Nuclei (%),Fibroblast; [3],17% and 22%
same,Population Healthy Nuclei (%),Fibroblast; [3],56% and 62%
same,Population Hoechst High Intensity Objects (%),Fibroblast; [3],0%
same,Population Membrane Permeable-Phenotype (%),Fibroblast; [3],7%
same,Population Mitochondria Different-Phenotype (%),Fibroblast; [3],1% and 4%
same,Population Mitotic Cells (%),Fibroblast; [3],39% and 36%
same,Population Normal (%),Fibroblast; [3],99%
same,Population Pyknosed Nuclei (%),Fibroblast; [3],26% and 15%
same,Population Tubulin-Different-Phenotype (%),Fibroblast; [3],25% and 24%
same,Total Cell Count,Fibroblast; [3],176 and 221
same,Population Apoptotic (%),Fibroblast; [4],81% and 82%
same,Population Fragmented Nuclei (%),Fibroblast; [4],17% and 15%
same,Population Healthy Nuclei (%),Fibroblast; [4],41% and 46%
same,Population Hoechst High Intensity Objects (%),Fibroblast; [4],2% and 0%
same,Population Membrane Permeable-Phenotype (%),Fibroblast; [4],8% and 3%
same,Population Mitochondria Different-Phenotype (%),Fibroblast; [4],63% and 70%
same,Population Mitotic Cells (%),Fibroblast; [4],18% and 17%
same,Population Normal (%),Fibroblast; [4],97% and 100%
same,Population Pyknosed Nuclei (%),Fibroblast; [4],41% and 37%
same,Population Tubulin-Different-Phenotype (%),Fibroblast; [4],90% and 83%
same,Total Cell Count,Fibroblast; [4],149 and 170
same,Population Apoptotic (%),Fibroblast; [5],80% and 68%
same,Population Fragmented Nuclei (%),Fibroblast; [5],19% and 25%
same,Population Healthy Nuclei (%),Fibroblast; [5],59% and 61%
same,Population Hoechst High Intensity Objects (%),Fibroblast; [5],0%
same,Population Membrane Permeable-Phenotype (%),Fibroblast; [5],9% and 7%
same,Population Mitochondria Different-Phenotype (%),Fibroblast; [5],2% and 5%
same,Population Mitotic Cells (%),Fibroblast; [5],20% and 31%
same,Population Normal (%),Fibroblast; [5],99% and 100%
same,Population Pyknosed Nuclei (%),Fibroblast; [5],21% and 13%
same,Population Tubulin-Different-Phenotype (%),Fibroblast; [5],36% and 29%
same,Total Cell Count,Fibroblast; [5],167 and 217
same,Population Apoptotic (%),Fibroblast; [6],94% and 95%
same,Population Fragmented Nuclei (%),Fibroblast; [6],25% and 23%
same,Population Healthy Nuclei (%),Fibroblast; [6],25% and 17%
same,Population Hoechst High Intensity Objects (%),Fibroblast; [6],0%
same,Population Membrane Permeable-Phenotype (%),Fibroblast; [6],15% and 6%
same,Population Mitochondria Different-Phenotype (%),Fibroblast; [6],48% and 43%
same,Population Mitotic Cells (%),Fibroblast; [6],5% and 4%
same,Population Normal (%),Fibroblast; [6],99% and 100%
same,Population Pyknosed Nuclei (%),Fibroblast; [6],48% and 58%
same,Population Tubulin-Different-Phenotype (%),Fibroblast; [6],89% and 81%
same,Total Cell Count,Fibroblast; [6],152 and 178
same,Population Apoptotic (%),HEK-293T; [1],32% and 41%
same,Population Fragmented Nuclei (%),HEK-293T; [1],2%
same,Population Healthy Nuclei (%),HEK-293T; [1],84% and 85%
same,Population Hoechst High Intensity Objects (%),HEK-293T; [1],5%
same,Population Membrane Permeable-Phenotype (%),HEK-293T; [1],2% and 3%
same,Population Mitochondria Different-Phenotype (%),HEK-293T; [1],23% and 26%
same,Population Mitotic Cells (%),HEK-293T; [1],67% and 58%
same,Population Normal (%),HEK-293T; [1],94%
same,Population Pyknosed Nuclei (%),HEK-293T; [1],12%
same,Population Tubulin-Different-Phenotype (%),HEK-293T; [1],65% and 70%
same,Total Cell Count,HEK-293T; [1],666 and 654
same,Population Apoptotic (%),HEK-293T; [2],64% and 79%
same,Population Fragmented Nuclei (%),HEK-293T; [2],3% and 4%
same,Population Healthy Nuclei (%),HEK-293T; [2],77% and 71%
same,Population Hoechst High Intensity Objects (%),HEK-293T; [2],14% and 17%
same,Population Membrane Permeable-Phenotype (%),HEK-293T; [2],1% and 3%
same,Population Mitochondria Different-Phenotype (%),HEK-293T; [2],93% and 91%
same,Population Mitotic Cells (%),HEK-293T; [2],35% and 20%
same,Population Normal (%),HEK-293T; [2],85% and 82%
same,Population Pyknosed Nuclei (%),HEK-293T; [2],19% and 24%
same,Population Tubulin-Different-Phenotype (%),HEK-293T; [2],90% and 92%
same,Total Cell Count,HEK-293T; [2],227 and 197
same,Population Apoptotic (%),HEK-293T; [3],28%
same,Population Fragmented Nuclei (%),HEK-293T; [3],1% and 4%
same,Population Healthy Nuclei (%),HEK-293T; [3],89% and 87%
same,Population Hoechst High Intensity Objects (%),HEK-293T; [3],6% and 7%
same,Population Membrane Permeable-Phenotype (%),HEK-293T; [3],1% and 3%
same,Population Mitochondria Different-Phenotype (%),HEK-293T; [3],12% and 10%
same,Population Mitotic Cells (%),HEK-293T; [3],71%
